High-throughput results deposited in PubChem BioAssay by several laboratories.
CaV13 FRET inh – Primary screen for inhibitors of IQ motif and Ca2+-dependent inactivation inhibitor domain binding in CACNA1D, Förster resonance energy transfer in living cells, …. HEK cells, CFP/YFP FRET ICDI-IQ, plate reader, 10 min; percent FRET-ratio fall versus neutral wells. inhibition, % at 12.3 µM. 0.098% of 340,000 active. AID 743397;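 active = mean replicate inhibition of at least 30% and at least 1% of replicates passing that level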;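 also: 0% = median of the neutral control wells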
ADAM10 inh – inhibits human ADAM10; recombinant ADAM10, EDANS/DABCYL FRET peptide cleavage, 3 h; O14672; inhibition, % at 7 µM; 0.62% of 370,000 active;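 active = inhibition above a per-campaign cutoff equal to the mean of compounds falling between control-based bounds plus 3 SD, cut at about 20% in these data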;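 also: 0% = DMSO wells while the 100% control is not disclosed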
NRP1-CendR mod – modulators of CendR peptide binding to human neuropilin-1 | inhibition, % at 25 µM | FAM-RPARPAR peptide binding to NRP-1, fluorescence polarization | AID 602438 | 0.85% of 360,000 active;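 active = inhibition or corrected inhibition above about 18%, plus a signal ratio from 0.5 to 1.5, limit read from the data, passing the limit was not always enough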
Target sequence (O14786 whole entry, looked up): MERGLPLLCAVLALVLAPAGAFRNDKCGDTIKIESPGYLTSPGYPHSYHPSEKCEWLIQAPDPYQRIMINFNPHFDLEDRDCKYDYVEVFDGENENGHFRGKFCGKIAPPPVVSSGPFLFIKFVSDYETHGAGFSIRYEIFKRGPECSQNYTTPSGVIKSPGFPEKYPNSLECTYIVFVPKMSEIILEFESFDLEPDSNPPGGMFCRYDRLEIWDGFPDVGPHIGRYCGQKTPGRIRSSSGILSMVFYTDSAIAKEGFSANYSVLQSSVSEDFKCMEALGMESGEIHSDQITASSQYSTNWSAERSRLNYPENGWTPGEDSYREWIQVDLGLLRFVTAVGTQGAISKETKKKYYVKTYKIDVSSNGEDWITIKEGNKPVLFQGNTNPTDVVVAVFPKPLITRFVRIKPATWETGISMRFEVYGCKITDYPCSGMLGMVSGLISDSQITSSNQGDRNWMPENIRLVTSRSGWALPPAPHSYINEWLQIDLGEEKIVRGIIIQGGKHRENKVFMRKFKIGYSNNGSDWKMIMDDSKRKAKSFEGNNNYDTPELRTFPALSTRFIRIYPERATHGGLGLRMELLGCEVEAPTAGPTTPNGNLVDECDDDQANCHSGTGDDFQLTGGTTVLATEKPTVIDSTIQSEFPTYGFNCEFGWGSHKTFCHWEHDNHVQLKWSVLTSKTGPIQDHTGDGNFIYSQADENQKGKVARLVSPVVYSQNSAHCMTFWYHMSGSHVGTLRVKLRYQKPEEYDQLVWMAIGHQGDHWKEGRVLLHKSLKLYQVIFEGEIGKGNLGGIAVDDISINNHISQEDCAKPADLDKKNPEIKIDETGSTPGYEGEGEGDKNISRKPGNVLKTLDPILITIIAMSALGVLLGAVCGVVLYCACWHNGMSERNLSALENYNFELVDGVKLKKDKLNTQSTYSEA
ADAM17 inh – ADAM17 inhibition, QFRET primary screen | P78536 | recombinant ADAM17, EDANS/DABCYL FRET peptide cleavage | inhibition, % at 6.95 µM | 0.83% of 370,000 active | AID 720648;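 active = inhibition above the mean of compounds lying between control limits plus 3 SD, set per campaign, cut at about 8.5% in these data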;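 also: 0% = DMSO-only wells as the low control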
FAS TE block – inhibitors of human fatty acid synthase thioesterase domain. 0.67% of 360,000 active. recombinant FAS-TE, OMFH fluorogenic substrate, fluorescence endpoint. inhibition, % at 15 µM;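 active = compounds whose normalised, plate-corrected inhibition of enzyme fluorescence in the single-dose primary screen is 50% or more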;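 also: 0% = DMSO with enzyme and 100% = substrate without enzyme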
Arr AP2 block – human beta-arrestin and AP2 interaction inhibition | FITC-arrestin peptide / GST-AP2 beads, flow cytometry; AP2 beta2 appendage carries R879A mutation | inhibition, % at 10 µM | 0.31% of 340,000 active;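 active = inhibition above a set limit, near 3 SD of compounds lacking own fluorescence, cut at about 54% in these data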;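 also: plate controls were DMSO wells for no effect and 5 µM unlabelled arrestin peptide for full effect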
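Test system: GST-tagged AP2 beta2-adaptin appendage (R879A) on 4 µm glutathione beads; also added: fluorescein-tagged arrestin peptide at 50 nM final; timing: 12 min plus 1 h, RT; signal: flow cytometry, FL1 (488/535 nm); read-out: percent drop in bead-associated FITC signal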
Arr-AP2 CP1 – human beta-arrestin and AP2 interaction inhibition, cherry pick; shares compounds with Arr AP2 block; GST-AP2 beads, FITC arrestin peptide binding, flow cytometry; GST-fused beta2-adaptin appendage, R879A mutant; inhibition, % at 10 µM; 2% of 1,300 active; AID 504908;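 active = inhibition above a set limit, roughly 3 SD of non-fluorescent compound noise, cut at about 38% in these data; inactive = inhibition at or below that limit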;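 also: loss of bead fluorescence from 50 nM FITC arrestin peptide bound to appendage; 0% = negative control wells and 100% = excess unlabelled arrestin peptide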
GST GSH counter – GST-GSH bead binding interference, counter-screen | shares compounds with Arr AP2 block | GST-fluorescein binding to GSH beads, fluorescence | inhibition, % at 10 µM | 2% of 1,300 active;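 active = inhibition above 50%, about 3 SD of the inhibition seen with non-fluorescent compounds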;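 also: fluorescein maleimide labelled GST captured on 4 micron glutathione beads; higher means more loss of bead fluorescence from quenching or blocked binding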
Active calls of the source: *. Only some compounds are listed: those with a hit (about 2.9% of all), similar ones and a draw of the others.

What do the screens show for `COCCN1C(=O)CCC1(C)c1nnnn1-c1ccc2c(c1)OCCO2` (stereo not given)?
CaV13 FRET inh: -8.1; ADAM10 inh: -2.1; NRP1-CendR mod: 0.0; ADAM17 inh: -2.9; FAS TE block: -19.5

What do the screens show for `COc1ccc(CCC(=O)N2CCN(S(=O)(=O)c3cccc(Cl)c3)CC2)cc1`?
CaV13 FRET inh: -4.9; ADAM10 inh: -9.3; NRP1-CendR mod: -11.2; ADAM17 inh: -0.2; FAS TE block: 11.2; Arr AP2 block: 56.1*; Arr-AP2 CP1: -7.6; GST GSH counter: 0.2

What do the screens show for `CCOC(=O)C1=C(COC(=O)COc2cc(C)ccc2C)NC(=O)NC1C` (stereo not given)?
CaV13 FRET inh: -3.2; ADAM10 inh: -2.0; NRP1-CendR mod: 2.7; ADAM17 inh: -3.3; FAS TE block: -6.3; Arr AP2 block: 4.4; Arr-AP2 CP1: -6.9; GST GSH counter: -13.8

What do the screens show for `CCOC(=O)c1c(C(=O)OCC)c(C)n(N2C(=O)CSC2=S)c1C`?
CaV13 FRET inh: -5.2; ADAM10 inh: 0.3; NRP1-CendR mod: -93.0; ADAM17 inh: -4.8; FAS TE block: 1.0; Arr AP2 block: 60.1*; Arr-AP2 CP1: -12.2; GST GSH counter: -0.7

Results for CCOC(=O)C1(C)CCN1C(=O)c1ccccc1Br (stereo not given) ?
CaV13 FRET inh: -9.9; ADAM10 inh: 1.1; NRP1-CendR mod: 3.5; ADAM17 inh: -1.5; FAS TE block: -0.2

How did CC1CCN(C(=O)c2[nH]cnc2C(=O)NCc2ccccc2)CC1 do in these assays?
CaV13 FRET inh: -4.8; ADAM10 inh: -5.2; NRP1-CendR mod: 20.2; ADAM17 inh: -6.6; FAS TE block: -6.7; Arr AP2 block: 4.4

What do the screens show for `Cc1csc(=Nc2cccnc2)n1CC1CCCCC1`?
CaV13 FRET inh: -4.5; ADAM10 inh: -2.2; NRP1-CendR mod: 4.1; ADAM17 inh: -1.5; FAS TE block: -6.1; Arr AP2 block: 70.0*; Arr-AP2 CP1: -1.7; GST GSH counter: -8.3

Results for CC(Sc1ccc(Cl)cc1)C(=O)N(C)CC(=O)Nc1ccc(N2CCOCC2)cc1 (stereo not given) ?
CaV13 FRET inh: -3.6; ADAM10 inh: -3.9; NRP1-CendR mod: -4.5; ADAM17 inh: -2.2; FAS TE block: -3.8; Arr AP2 block: 56.4*; Arr-AP2 CP1: 5.5; GST GSH counter: -7.0

How did CCOc1ccc(/C=C2\CCC(C3CCCC3)C2=O)cc1OC (stereo not given) do in these assays?
CaV13 FRET inh: -1.1; ADAM10 inh: -4.1; NRP1-CendR mod: -1.8; ADAM17 inh: -2.5; FAS TE block: 14.4; Arr AP2 block: 59.2*; Arr-AP2 CP1: 12.3; GST GSH counter: -3.0

How did Cc1[nH][nH]c(=O)c1C(c1c(C)[nH][nH]c1=O)c1cn(Cc2cccc3ccccc23)c2ccccc12 do in these assays?
CaV13 FRET inh: -4.5; ADAM10 inh: 10.1; NRP1-CendR mod: -0.6; ADAM17 inh: 2.1; FAS TE block: -6.9; Arr AP2 block: 23.5

How did CCOc1ccc(-c2csc(NC(=O)CSCC(=O)O)n2)c2ccccc12 do in these assays?
CaV13 FRET inh: -6.2; ADAM10 inh: -10.5; NRP1-CendR mod: -14.4; ADAM17 inh: -4.5; FAS TE block: -8.2; Arr AP2 block: 62.4*; Arr-AP2 CP1: 7.0; GST GSH counter: 0.1

What do the screens show for `CC(C)=CCCC(C)CN1CCC(n2nccc2NC(=O)c2cccnc2)CC1` (stereo not given)?
CaV13 FRET inh: -2.9; ADAM10 inh: 2.1; NRP1-CendR mod: 7.2; ADAM17 inh: -1.7; FAS TE block: -1.8; Arr AP2 block: 59.8*; Arr-AP2 CP1: -10.1; GST GSH counter: -5.0

Results for COc1ccc(C(C[N+](=O)[O-])c2c(C)[nH]n(-c3ccccc3)c2=O)cc1 (stereo not given) ?
CaV13 FRET inh: -5.1; ADAM10 inh: 3.1; NRP1-CendR mod: -3.0; ADAM17 inh: -3.8; FAS TE block: 4.2; Arr AP2 block: -18.5

How did Cc1cc(C)n2c(Nc3ccc4c(c3)OCCO4)c(-c3cc4ccccc4o3)nc2n1 do in these assays?
CaV13 FRET inh: -5.4; ADAM10 inh: -20.5; NRP1-CendR mod: -12.2; ADAM17 inh: -5.8; FAS TE block: 21.9

How did C/C=C(\C)C(=O)Nc1cccc(C2=NOC3(C2)C[C@@H](C(N)=O)N(C(=O)c2cc([N+](=O)[O-])cc([N+](=O)[O-])c2C)C3)c1 (stereo not given in full) do in these assays?
CaV13 FRET inh: -9.2; ADAM10 inh: -5.9; NRP1-CendR mod: -3.2; ADAM17 inh: -3.8; FAS TE block: 28.1; Arr AP2 block: 16.4

Results for Cc1cc(O)ccc1N/C=C/c1onc(C)c1[N+](=O)[O-] ?
CaV13 FRET inh: -44.9; ADAM10 inh: 6.0; NRP1-CendR mod: -4.9; ADAM17 inh: -1.6; FAS TE block: -10.2; Arr AP2 block: 98.6*; Arr-AP2 CP1: -1.7; GST GSH counter: 8.9

How did C[C@@H]1ON(C)[C@H]2C[C@H]3c4[nH]c5ccc(-c6ccc7c(c6)OCO7)cc5c4CCN3C(=O)[C@@H]12 do in these assays?
CaV13 FRET inh: -10.4; ADAM10 inh: -117.5; NRP1-CendR mod: 2.1; ADAM17 inh: -55.3; FAS TE block: 3.6

What do the screens show for `O=C(OCc1cn([C@H]2CN(CC3CCCCC3)[C@@H](c3ccccc3)C[C@@H]2O)nn1)c1ccccc1`?
CaV13 FRET inh: -3.8; ADAM10 inh: -17.5; NRP1-CendR mod: -8.6; ADAM17 inh: -2.0; FAS TE block: -2.4

How did O=S(=O)(Nc1ccc2c(c1)OCCO2)c1c(F)cccc1F do in these assays?
CaV13 FRET inh: -7.1; ADAM10 inh: -9.2; NRP1-CendR mod: -3.0; ADAM17 inh: 1.0; FAS TE block: -7.3; Arr AP2 block: 59.1*; Arr-AP2 CP1: -11.3; GST GSH counter: 0.7

Results for C#CCOCCOCCOCCNc1nc(N2CCN(C(=O)CCCCCCCCCCNC(=O)[C@H](CO)n3cc(CCCSC)nn3)CC2)nc(N2CCN(C(=O)CCCCCCCCCCNC(=O)[C@H](CCCCN)n3cc(CCO)nn3)CC2)n1 ?
CaV13 FRET inh: -6.2; ADAM10 inh: 9.7; NRP1-CendR mod: 10.0; ADAM17 inh: 1.9; FAS TE block: -28.3; Arr AP2 block: 5.4

How did COc1ccc(OC)c(C2C(C(=O)c3ccc(C)o3)=C(O)C(=O)N2c2cc(C)on2)c1 (stereo not given) do in these assays?
CaV13 FRET inh: -13.2; ADAM10 inh: -5.6; NRP1-CendR mod: 8.9; ADAM17 inh: -4.5; FAS TE block: -5.5; Arr AP2 block: 59.5*; Arr-AP2 CP1: -0.6; GST GSH counter: -4.7

Results for CSc1ccccc1CNC(=O)C1(C)CCCN1CC(C)C (stereo not given) ?
CaV13 FRET inh: -5.1; ADAM10 inh: 4.7; NRP1-CendR mod: -11.0; ADAM17 inh: 1.9; FAS TE block: -3.8

What do the screens show for `O=C(c1cnn2c(C(F)(F)F)cc(-c3ccccc3)nc12)N1CCCc2ccccc21`?
CaV13 FRET inh: -7.0; ADAM10 inh: -8.4; NRP1-CendR mod: 0.8; ADAM17 inh: -3.9; FAS TE block: -8.4; Arr AP2 block: -9.7; Arr-AP2 CP1: -8.2; GST GSH counter: -4.5
